Measured values taken from ChEMBL document CHEMBL1143620, “Discovery of diphenyloxazole and Ndelta-Z-ornithine derivatives as highly potent and selective human prostaglandin EP(4) receptor antagonists” (J Med Chem, 2005).

Tests used:
[1] = target: T1, Prostaglandin D2 receptor (Homo sapiens, UniProt Q13258); experiment: Inhibition of [3H]PGD-2 binding to human prostanoid DP receptor
T1 sequence (Q13258 whole entry): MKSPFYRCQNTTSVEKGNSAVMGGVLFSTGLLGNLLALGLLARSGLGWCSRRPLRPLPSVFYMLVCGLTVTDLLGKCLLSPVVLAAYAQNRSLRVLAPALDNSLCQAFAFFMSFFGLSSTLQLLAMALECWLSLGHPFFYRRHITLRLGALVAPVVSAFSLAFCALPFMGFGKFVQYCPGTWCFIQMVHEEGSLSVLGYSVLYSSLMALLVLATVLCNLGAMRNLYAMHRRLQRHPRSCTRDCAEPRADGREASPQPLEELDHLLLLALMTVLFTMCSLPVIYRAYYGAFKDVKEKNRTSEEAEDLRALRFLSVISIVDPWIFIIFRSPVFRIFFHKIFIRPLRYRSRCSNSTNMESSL

Thromboxane A2 receptor = target: T2, Thromboxane A2 receptor (Homo sapiens, UniProt P21731); experiment: Inhibition of [3H]SQ-29,548 binding to human prostanoid TP receptor
T2 sequence (P21731 whole entry): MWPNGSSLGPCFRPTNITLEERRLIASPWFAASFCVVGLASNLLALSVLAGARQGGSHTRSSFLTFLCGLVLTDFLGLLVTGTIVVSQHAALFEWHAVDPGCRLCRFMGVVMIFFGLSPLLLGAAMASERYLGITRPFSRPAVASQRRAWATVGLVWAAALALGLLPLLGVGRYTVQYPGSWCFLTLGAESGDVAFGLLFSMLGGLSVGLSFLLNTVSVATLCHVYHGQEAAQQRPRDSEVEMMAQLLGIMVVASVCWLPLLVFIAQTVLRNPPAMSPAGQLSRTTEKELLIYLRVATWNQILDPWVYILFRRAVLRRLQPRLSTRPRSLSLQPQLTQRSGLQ

[2] = Half life in dog after iv administration (n=2-3); format: ADME, organism-based, Canis lupus familiaris; details: in vivo
[3] = target: T3, Prostaglandin E2 receptor EP3 subtype (Homo sapiens, UniProt P43115); experiment: Inhibition of [3H]PGE-2 binding to human prostanoid EP3 receptor
T3 sequence (P43115 whole entry): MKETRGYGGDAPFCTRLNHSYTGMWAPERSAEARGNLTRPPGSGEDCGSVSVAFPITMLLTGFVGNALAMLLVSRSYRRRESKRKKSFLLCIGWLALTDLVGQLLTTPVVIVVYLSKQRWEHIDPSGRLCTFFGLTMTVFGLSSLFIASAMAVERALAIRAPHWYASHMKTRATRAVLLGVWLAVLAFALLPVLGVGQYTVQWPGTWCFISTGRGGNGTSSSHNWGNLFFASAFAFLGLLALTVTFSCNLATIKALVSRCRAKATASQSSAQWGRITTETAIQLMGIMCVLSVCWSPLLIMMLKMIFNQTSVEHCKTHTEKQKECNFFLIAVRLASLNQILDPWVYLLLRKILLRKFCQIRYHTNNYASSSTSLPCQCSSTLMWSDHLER

[4] = Half life in rat after iv administration (n=2-3); format: ADME, organism-based; details: in vivo
[5] = target: T4, Prostaglandin E2 receptor EP1 subtype (Homo sapiens, UniProt P34995); experiment: Inhibition of [3H]-PGE-2 binding to human prostanoid EP1 receptor
T4 sequence (P34995 whole entry): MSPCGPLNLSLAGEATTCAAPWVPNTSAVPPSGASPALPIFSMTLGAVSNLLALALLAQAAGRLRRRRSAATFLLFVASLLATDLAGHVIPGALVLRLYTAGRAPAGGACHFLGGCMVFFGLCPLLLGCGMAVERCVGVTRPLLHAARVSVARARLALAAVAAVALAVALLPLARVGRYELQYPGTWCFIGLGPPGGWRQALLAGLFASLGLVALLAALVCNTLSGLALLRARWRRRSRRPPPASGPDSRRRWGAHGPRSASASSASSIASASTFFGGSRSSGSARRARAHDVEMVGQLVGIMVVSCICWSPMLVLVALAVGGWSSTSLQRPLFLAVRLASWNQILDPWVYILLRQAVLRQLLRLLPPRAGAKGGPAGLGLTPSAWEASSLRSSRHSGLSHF

[6] = target: Prostaglandin F2-alpha receptor (Homo sapiens, UniProt P43088); experiment: Inhibition of [3H]PGF-2 binding to human prostanoid FP receptor
[7] = Bioavailability in rat (dose 10 mg/kg p.o.); format: ADME, organism-based; details: in vivo, po
Prostacyclin receptor = Prostacyclin receptor (Homo sapiens, UniProt P43119); experiment: Inhibition of [3H]iloprost binding to human prostanoid IP receptor
[8] = Maximal plasma concentration in rats after 10 mg/kg oral dose n=3; format: ADME, organism-based; set-up: dose 10 mg/kg, route oral; details: rat
[9] = Bioavailability in dog at 3.2 mg/kg after po administration (n=3); format: ADME, organism-based, Canis lupus familiaris; details: in vivo
Procedure, shortened: (§1)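 Single oral doses, n = 3 animals per dose. Peak plasma level reported in ng/mL, with oral bioavailability given as F (%). Values are mean ± SE.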

[10] = Clearance in rat after iv administration (n=2-3); format: ADME, organism-based; details: in vivo
[11] = target: Prostaglandin E2 receptor EP2 subtype (Homo sapiens, UniProt P43116); experiment: Inhibition of [3H]PGE-2 binding to human prostanoid EP2 receptor
[12] = Maximal plasma concentration in dogs after 3.2 mg/kg oral dose, n=3; format: ADME, organism-based, Canis lupus familiaris; set-up: dose 3.2 mg/kg, route oral; details: dog; procedure, shortened: as §1
[13] = target: Prostaglandin E2 receptor EP4 subtype (Rattus norvegicus, UniProt P43114); experiment: Inhibition of rat prostanoid EP4 receptor
[14] = target: Prostaglandin E2 receptor EP4 subtype (Homo sapiens, UniProt P35408); experiment: Inhibition of [3H]PGE-2 binding to human prostanoid EP4 receptor
[15] = Clearance in dog after iv administration (n=2-3); format: ADME, organism-based, Canis lupus familiaris; details: in vivo
[16] = Bioavailability in dog at 0.10 mg/kg after po administration (n=3); format: ADME, organism-based, Canis lupus familiaris; details: in vivo, 0.1 mg/kg; procedure, shortened: as §1
[17] = Maximal plasma concentration in dogs after 0.1 mg/kg oral dose, n=3; format: ADME, organism-based, Canis lupus familiaris; set-up: dose 0.1 mg/kg, route oral; details: dog; procedure, shortened: as §1
[18] = Bioavailability in dog at 0.32 mg/kg after po administration (n=3); format: ADME, organism-based, Canis lupus familiaris; details: in vivo; procedure, shortened: as §1
[19] = Maximal plasma concentration in dogs after 0.32 mg/kg oral dose, n=3; format: ADME, organism-based, Canis lupus familiaris; set-up: dose 0.32 mg/kg, route oral; details: dog; procedure, shortened: as §1
[20] = Bioavailability in rat at 0.32 mg/kg after po administration (n=3); format: ADME, organism-based; details: in vivo

Prostaglandin E2 receptor EP4 subtype (Homo sapiens, UniProt P35408), sequence (P35408 whole entry): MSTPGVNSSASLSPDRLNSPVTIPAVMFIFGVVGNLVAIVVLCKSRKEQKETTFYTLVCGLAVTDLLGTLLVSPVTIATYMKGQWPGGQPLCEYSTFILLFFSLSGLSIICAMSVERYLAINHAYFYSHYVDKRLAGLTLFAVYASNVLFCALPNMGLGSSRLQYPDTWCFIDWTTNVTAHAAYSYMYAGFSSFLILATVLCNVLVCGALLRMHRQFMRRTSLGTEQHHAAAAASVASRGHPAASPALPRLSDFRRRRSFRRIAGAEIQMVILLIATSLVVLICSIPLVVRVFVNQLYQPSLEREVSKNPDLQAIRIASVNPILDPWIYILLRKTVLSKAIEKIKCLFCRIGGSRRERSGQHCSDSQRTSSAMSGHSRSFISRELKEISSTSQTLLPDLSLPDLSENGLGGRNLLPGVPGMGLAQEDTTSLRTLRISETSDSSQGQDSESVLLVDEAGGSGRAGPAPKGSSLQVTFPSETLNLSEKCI
Prostacyclin receptor, sequence (P43119 whole entry): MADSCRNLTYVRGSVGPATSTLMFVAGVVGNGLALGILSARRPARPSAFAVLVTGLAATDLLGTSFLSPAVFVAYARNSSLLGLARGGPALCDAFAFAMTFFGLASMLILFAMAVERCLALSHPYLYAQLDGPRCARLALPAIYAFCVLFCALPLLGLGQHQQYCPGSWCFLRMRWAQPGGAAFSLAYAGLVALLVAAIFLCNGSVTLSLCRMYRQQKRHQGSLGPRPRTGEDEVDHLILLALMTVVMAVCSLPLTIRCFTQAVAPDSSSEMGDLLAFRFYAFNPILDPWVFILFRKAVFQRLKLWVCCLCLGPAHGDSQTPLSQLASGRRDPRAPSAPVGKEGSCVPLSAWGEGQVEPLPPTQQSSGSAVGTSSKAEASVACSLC
Prostaglandin E2 receptor EP2 subtype, sequence (P43116 whole entry): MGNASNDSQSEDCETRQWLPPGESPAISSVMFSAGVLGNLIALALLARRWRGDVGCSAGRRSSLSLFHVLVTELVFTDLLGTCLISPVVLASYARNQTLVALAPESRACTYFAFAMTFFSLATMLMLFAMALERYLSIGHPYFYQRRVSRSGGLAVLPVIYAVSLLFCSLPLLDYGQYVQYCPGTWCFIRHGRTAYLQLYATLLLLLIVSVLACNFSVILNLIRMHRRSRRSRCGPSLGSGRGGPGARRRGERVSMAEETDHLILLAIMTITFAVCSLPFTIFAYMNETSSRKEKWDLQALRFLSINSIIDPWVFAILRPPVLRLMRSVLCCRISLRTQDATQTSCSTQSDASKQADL
Prostaglandin F2-alpha receptor, sequence (P43088 whole entry): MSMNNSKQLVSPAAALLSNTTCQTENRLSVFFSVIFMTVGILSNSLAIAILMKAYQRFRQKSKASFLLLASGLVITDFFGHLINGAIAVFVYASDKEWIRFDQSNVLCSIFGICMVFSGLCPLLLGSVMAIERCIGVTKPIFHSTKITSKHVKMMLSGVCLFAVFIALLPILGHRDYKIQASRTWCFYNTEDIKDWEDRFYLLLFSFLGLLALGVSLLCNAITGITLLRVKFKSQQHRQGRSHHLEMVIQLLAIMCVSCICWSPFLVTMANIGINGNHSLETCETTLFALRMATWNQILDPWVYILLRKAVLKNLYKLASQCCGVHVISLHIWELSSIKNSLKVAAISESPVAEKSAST
Prostaglandin E2 receptor EP4 subtype (Rattus norvegicus, UniProt P43114), sequence (P43114 whole entry): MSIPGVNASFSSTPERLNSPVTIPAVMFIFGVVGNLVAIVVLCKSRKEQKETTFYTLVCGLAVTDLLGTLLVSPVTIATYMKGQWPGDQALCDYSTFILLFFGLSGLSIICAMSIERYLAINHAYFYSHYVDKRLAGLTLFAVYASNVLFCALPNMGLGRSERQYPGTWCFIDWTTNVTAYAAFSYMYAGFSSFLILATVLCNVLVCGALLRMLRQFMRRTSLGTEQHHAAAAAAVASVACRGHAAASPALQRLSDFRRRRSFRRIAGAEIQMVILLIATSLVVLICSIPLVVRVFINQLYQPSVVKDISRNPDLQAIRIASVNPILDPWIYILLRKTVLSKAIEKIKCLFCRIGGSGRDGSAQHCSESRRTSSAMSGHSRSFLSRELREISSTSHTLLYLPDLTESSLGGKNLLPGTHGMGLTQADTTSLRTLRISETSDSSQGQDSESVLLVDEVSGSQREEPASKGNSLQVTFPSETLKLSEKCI

Row | Compound | Ki [1] | Ki (Thromboxane A2 receptor) | half-life [2] | Ki [3] | half-life [4] | Ki [5] | Ki [6] | Ki (Prostacyclin receptor) | Ki [11] | Ki [14] | clearance [15] | other results
1 | O=C(NS(=O)(=O)Cc1ccccc1)c1cccc(C[C@@H]2CCCC=C2c2nc(-c3ccccc3)c(-c3ccccc3)o2)c1 | > 3 µM | > 3 µM | 5.5 h | > 3 µM | 4.4 h | > 3 µM | > 3 µM | > 3 µM | > 3 µM | 0.0003 µM | 0.52 mL/min/kg | bioavailability [7]: 51%; Cmax [8]: 2100 ng/mL; bioavailability [9]: 97%; clearance [10]: 10.2 mL/min/kg; Cmax [12]: 8200 ng/mL; Ki [13]: 0.00074 µM
2 | O=C(O)c1cccc(C[C@@H]2CCCC=C2c2nc(-c3ccccc3)c(-c3ccccc3)o2)c1 | > 3 µM | > 3 µM | 5.5 h | > 3 µM | 4 h | 2.5 µM | > 3 µM | 0.61 µM | > 3 µM | 0.0055 µM | 0.52 mL/min/kg | bioavailability [16]: 25%; Cmax [17]: 57.3 ng/mL; bioavailability [7]: 99%; Cmax [8]: 9100 ng/mL; clearance [10]: 11.2 mL/min/kg
3 | O=C(O)CCCCCNC(=O)[C@H](CCCNC(=O)OCc1ccccc1)NC(=O)c1cc2ccccc2o1 | > 10 µM | > 10 µM | – | > 10 µM | – | > 10 µM | > 10 µM | > 10 µM | > 10 µM | 0.00091 µM | – | Ki [13]: 0.0051 µM
4 | O=C(NCCC[C@H](NC(=O)c1cc2ccccc2[nH]1)C(=O)N[C@@H](Cc1ccccc1)C(=O)O)OCc1ccccc1 | > 1 µM | > 1 µM | – | > 1 µM | – | > 1 µM | > 1 µM | > 1 µM | > 1 µM | 0.043 µM | – | –
5 | O=C(O)CCCCCNC(=O)[C@H](CCCCNC(=O)OCc1ccccc1)NC(=O)c1cc2ccccc2o1 | – | – | – | – | – | – | – | – | – | 0.0084 µM | – | –
6 | O=C(O)Cc1cccc(C[C@@H]2CCCC=C2c2nc(-c3ccccc3)c(-c3ccccc3)o2)c1 | – | – | – | – | – | – | – | 0.17 µM | – | 0.05 µM | – | –
7 | O=C([O-])COc1cccc(C[C@@H]2CCCC=C2c2nc(-c3ccccc3)c(-c3ccccc3)o2)c1.[Na+] | – | – | 3 h | > 1 µM | 6.6 h | – | – | – | – | 1.02 µM | 1.59 mL/min/kg | bioavailability [18]: 72%; Cmax [19]: 592 ng/mL; Cl [10]: 17.7 mL/min/kg; bioavailability [20]: 50%
8 | O=C(O)CCCCCNC(=O)[C@@H](CCCCNC(=O)OCc1ccccc1)NC(=O)c1cc2ccccc2o1 | – | – | – | – | – | – | – | – | – | 0.24 µM | – | –
9 | CN(Cc1ccccc1)C(=O)[C@H](Cc1ccccc1)NC(=O)[C@H](CCCNC(=O)OCc1ccccc1)NC(=O)c1cc2ccccc2[nH]1 | – | – | – | – | – | – | – | – | – | 0.08 µM | – | –
10 | O=C(NOCc1ccccc1)c1cccc(C[C@@H]2CCCC=C2c2nc(-c3ccccc3)c(-c3ccccc3)o2)c1 | > 1 µM | > 1 µM | – | > 3 µM | – | > 3 µM | > 1 µM | > 3 µM | > 3 µM | 0.00068 µM | – | –
